In ChEMBL document CHEMBL1133470, “Synthesis and antiviral activity of oxaselenolane nucleosides” (J Med Chem, 2000):
pEC50, pIC50: −log10 of the molar value.

Key:
[1] = In vitro cytotoxicity against PBM cells; type: functional, cell-based, Homo sapiens
[2] = test system: Human immunodeficiency virus 1; assay: Antiviral activity against Immunodeficiency virus type-1 (HIV-1) in peripheral blood mononuclear cells; type: functional, organism-based
How it was run: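 HIV-1 infection of human peripheral blood mononuclear (PBM) cells; EC50 reported in µM.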

Vero [3] = assay: (§1) In vitro cytotoxicity against Vero cells; type: functional, cell-based, Chlorocebus sabaeus
CCRF-CEM [4] = assay: In vitro cytotoxicity against CEM cells; type: functional, cell-based, Homo sapiens
Hepatitis B virus = assay: Antiviral activity against Hepatitis B virus (HBV) in 2.2.15 cells; type: functional, organism-based; conditions: HepG2 2.2.15
CCRF-CEM [5] = assay: In vitro cytotoxicity againstCEM cells; type: functional, cell-based; conditions: Homo sapiens
Vero [6] = assay: as §1; type: functional, cell-based; conditions: Chlorocebus sabaeus
[7] = test system: Human immunodeficiency virus 1; assay: (§2) Anti HIV activity against cloned FTC/3TC-resistant mutant M184V HIV-1; type: functional, organism-based
[8] = test system: Human immunodeficiency virus 1; assay: as §2; type: functional
[9] = test system: Human immunodeficiency virus 1; assay: (§3) Anti HIV activity against cloned FTC-sensitive mutant xxBRU HIV-1; type: functional
[10] = test system: Human immunodeficiency virus 1; assay: as §3; type: functional, organism-based
[11] = Fold increase expressed as ratio of EC50 from M184V virus to that from xxBRU virus; type: functional
[12] = Fold increase expressed as ratio of EC90 from M184V virus to that from xxBRU virus; type: functional

## Cc1cn([C@H]2C[Se][C@@H](CO)O2)c(=O)[nH]c1=O
[1]; Homo sapiens, PBMC
  pIC50: < 4.00
[2]; Human immunodeficiency virus 1
  pEC50: < 5.00
Vero [3]; Chlorocebus sabaeus, Vero
  pIC50: < 4.00
CCRF-CEM [4]; Homo sapiens, CCRF-CEM
  pIC50: < 4.00
Hepatitis B virus
  pEC50: < 5.00

## Nc1ccn([C@@H]2C[Se][C@@H](CO)O2)c(=O)n1
[1]; Homo sapiens, PBMC
  pIC50: < 4.00
[2]; Human immunodeficiency virus 1
  pEC50: < 4.00
Vero [3]; Chlorocebus sabaeus, Vero
  pIC50: < 4.00
CCRF-CEM [4]; Homo sapiens, CCRF-CEM
  pIC50: < 4.00

## OC[C@H]1O[C@@H](n2cnc3c(O)ncnc32)C[Se]1
[1]; Homo sapiens, PBMC
  pIC50: < 4.00
[2]; Human immunodeficiency virus 1
  pEC50: < 4.00
Vero [3]; Chlorocebus sabaeus, Vero
  pIC50: < 4.00
CCRF-CEM [4]; Homo sapiens, CCRF-CEM
  pIC50: < 4.00
Hepatitis B virus
  pEC50: < 5.00

## Cc1cn([C@@H]2C[Se][C@@H](CO)O2)c(=O)[nH]c1=O
[1]; Homo sapiens, PBMC
  pIC50: < 4.00
[2]; Human immunodeficiency virus 1
  pEC50: < 4.00
Vero [3]; Chlorocebus sabaeus, Vero
  pIC50: < 4.00
CCRF-CEM [4]; Homo sapiens, CCRF-CEM
  pIC50: < 4.00
Hepatitis B virus
  pEC50: < 5.00

## O=c1ccn([C@H]2C[Se][C@@H](CO)O2)c(=O)[nH]1
[1]; Homo sapiens, PBMC
  pIC50: < 4.00
[2]; Human immunodeficiency virus 1
  pEC50: < 4.00
CCRF-CEM [5]
  pIC50: < 4.00
Vero [6]
  pIC50: < 4.00
Hepatitis B virus
  pEC50: < 5.00

## Nc1ncnc2c1ncn2[C@@H]1C[Se][C@@H](CO)O1
[1]; Homo sapiens, PBMC
  pIC50: < 4.00
[2]; Human immunodeficiency virus 1
  pEC50: < 4.00
Vero [3]; Chlorocebus sabaeus, Vero
  pIC50: < 4.00
CCRF-CEM [4]; Homo sapiens, CCRF-CEM
  pIC50: < 4.00
Hepatitis B virus
  pEC50: < 5.00

## Nc1ncnc2c1ncn2[C@H]1C[Se][C@@H](CO)O1
[1]; Homo sapiens, PBMC
  pIC50: < 4.00
[2]; Human immunodeficiency virus 1
  pEC50: < 4.30
Vero [3]; Chlorocebus sabaeus, Vero
  pIC50: < 4.00
CCRF-CEM [4]; Homo sapiens, CCRF-CEM
  pIC50: < 4.00
Hepatitis B virus
  pEC50: < 5.00

## Nc1nc(O)c2ncn([C@@H]3C[Se][C@@H](CO)O3)c2n1
[1]; Homo sapiens, PBMC
  pIC50: < 4.00
[2]; Human immunodeficiency virus 1
  pEC50: < 4.00
Vero [3]; Chlorocebus sabaeus, Vero
  pIC50: < 4.00
CCRF-CEM [4]; Homo sapiens, CCRF-CEM
  pIC50: < 4.00
Hepatitis B virus
  pEC50: < 5.00

## OC[C@H]1O[C@H](n2cnc3c(O)ncnc32)C[Se]1
[1]; Homo sapiens, PBMC
  pIC50: < 4.00
[2]; Human immunodeficiency virus 1
  pEC50: < 4.00
Vero [3]; Chlorocebus sabaeus, Vero
  pIC50: < 4.00
CCRF-CEM [4]; Homo sapiens, CCRF-CEM
  pIC50: < 4.00
Hepatitis B virus
  pEC50: < 5.00

## O=c1ccn([C@@H]2C[Se][C@@H](CO)O2)c(=O)[nH]1
[1]; Homo sapiens, PBMC
  pIC50: < 4.00
[2]; Human immunodeficiency virus 1
  pEC50: 4.00
Vero [3]; Chlorocebus sabaeus, Vero
  pIC50: < 4.00
CCRF-CEM [4]; Homo sapiens, CCRF-CEM
  pIC50: < 4.00
Hepatitis B virus
  pEC50: < 5.00

## Nc1nc(O)c2ncn([C@H]3C[Se][C@@H](CO)O3)c2n1
[1]; Homo sapiens, PBMC
  pIC50: < 4.00
[2]; Human immunodeficiency virus 1
  pEC50: 4.54
Vero [3]; Chlorocebus sabaeus, Vero
  pIC50: < 4.00
CCRF-CEM [4]; Homo sapiens, CCRF-CEM
  pIC50: < 4.00
Hepatitis B virus
  pEC50: < 5.00

## Nc1nc(=O)n([C@H]2C[Se][C@@H](CO)O2)cc1F (racemic)
[1]; Homo sapiens, PBMC
  pIC50: < 4.00
[2]
  pEC50: 6.14
Vero [3]; Chlorocebus sabaeus, Vero
  pIC50: < 4.00
CCRF-CEM [4]; Homo sapiens, CCRF-CEM
  pIC50: < 4.00
Hepatitis B virus
  pEC50: 5.92

## Nc1ccn([C@H]2C[Se][C@@H](CO)O2)c(=O)n1 (stereo in doubt; 9c)
[1]; Homo sapiens, PBMC
  pIC50: < 4.00
[2]
  pEC50: 5.57
[7]
  pEC50: 3.97
Vero [3]; Chlorocebus sabaeus, Vero
  pIC50: < 4.00
[8]
  EC90: 337 µM
CCRF-CEM [4]; Homo sapiens, CCRF-CEM
  pIC50: < 4.00
[9]
  EC90: 6.9 µM
[10]
  pEC50: 5.74
[11]
  FI: 59
[12]
  FI: 49
Hepatitis B virus
  pEC50: 5.92

## Nc1nc(=O)n([C@@H]2C[Se][C@@H](CO)O2)cc1F (stereo in doubt; 10d)
[2]
  pEC50: 4.24
Hepatitis B virus
  pEC50: < 5.00

## Nc1nc(=O)n([C@@H]2C[Se][C@@H](CO)O2)cc1F (stereo in doubt; (+))
[2]
  pEC50: 4.02

## Nc1nc(=O)n([C@H]2C[Se][C@@H](CO)O2)cc1F (stereo in doubt; (+))
[2]
  pEC50: 4.38

## Nc1ccn([C@H]2C[Se][C@@H](CO)O2)c(=O)n1 (stereo in doubt; (+))
[1]; pbm
  pIC50: 4.00
[2]
  pEC50: 5.47
[7]
  pEC50: 4.30
Vero [3]; vero
  pIC50: 4.00
[8]
  EC90: 50 µM
CCRF-CEM [4]; ccrf-cem
  pIC50: 4.00
[9]
  EC90: 35.1 µM
[10]
  pEC50: 5.06
[11]
  FI: >6
[12]
  FI: >1

## Nc1nc(=O)n([C@@H]2C[Se][C@@H](CO)O2)cc1F (stereo in doubt; (-))
[1]; Homo sapiens, PBMC
  pIC50: < 4.00
[2]
  pEC50: 5.19
Vero [3]; Chlorocebus sabaeus, Vero
  pIC50: < 4.00
CCRF-CEM [4]; Homo sapiens, CCRF-CEM
  pIC50: < 4.00

## Nc1nc(=O)n([C@H]2C[Se][C@@H](CO)O2)cc1F (stereo in doubt; (-))
[2]
  pEC50: 6.70

## Nc1ccn([C@H]2C[Se][C@@H](CO)O2)c(=O)n1 (stereo in doubt; (-))
[2]
  pEC50: 6.05
[7]
  pEC50: < 4.30
[8]
  EC90: > 50 µM
[9]
  EC90: 0.95 µM
[10]
  pEC50: 6.96
[11]
  FI: >455
[12]
  FI: >53

## Nc1ccn([C@@H]2CS[C@H](CO)O2)c(=O)n1 [LAMIVUDINE]
[1]; Homo sapiens, PBMC
  pIC50: < 4.00
[2]; Human immunodeficiency virus 1
  pEC50: 7.15
Vero [3]; Chlorocebus sabaeus, Vero
  pIC50: < 4.00
CCRF-CEM [4]; Homo sapiens, CCRF-CEM
  pIC50: < 4.00
Hepatitis B virus
  pEC50: 8.10
